Results from different studies.

| Structure (SMILES) | species | matrix | route | dose | setting | Cmax |
| --- | --- | --- | --- | --- | --- | --- |
| CN(C)C(=O)c1cc2cnc(Nc3ccc(-c4ccc5c(=O)cc(N6CCOCC6)oc5c4)cc3)nc2n1C1CCCC1.Cl | BALB/c mouse | plasma | intravenous | 2 mg/kg | – | 3690 ng/mL |
| COC1=CC(c2ccc[nH]2)=N/C1=C\c1cc(Cc2ccc(OC(F)(F)F)cc2)c(C)[nH]1.Cl | male CD-1 mouse | liver | oral | 40 mg/kg | single dose | 2660 ng/mL |
| Cc1cc(-c2ccnc3[nH]cc(F)c23)cc(F)c1[C@@]1(O)[C@H](C)CN(C2CCS(=O)(=O)CC2)C[C@@H]1C | male CD-1 mouse | plasma | intravenous | 1 mg/kg | – | 1620 ng/mL |
| O=C1CCC(N2Cc3cc(C4CCN(Cc5ccccc5)CC4)ccc3C2=O)C(=O)N1 (stereo not drawn) | male CD-1 mouse | plasma | oral | 3 mg/kg | – | 273 ng/mL |
| NCc1ccc(-c2nn(Cc3ccccc3)c3ccccc23)o1 | male CD-1 mouse | plasma | intraperitoneal | 30 mg/kg | – | 4030 ng/mL |
| C=CCn1c(=O)c2cnc(Nc3ccc(N4CCN(C)CC4)cc3)nc2n1-c1ccc2c(n1)[C@@](O)(CC)CC2 | mouse | plasma | oral | 60 mg/kg | – | 10.5 µM |
| CC(C)(C)c1sc2ncnc(Oc3c(F)cccc3OC(F)(F)F)c2c1-c1ccc(Cl)cc1 | mouse | plasma | oral | 30 mg/kg | single dose | 10300 ng/mL |
| Cc1ncsc1-c1ccc([C@H](CC(=O)N2CCN(c3ccc(C#Cc4ccc(C(=O)N5CCC(n6cc(-c7ccc8c(c7)CCN8C(=O)Cc7cccc(OC(F)(F)F)c7)c7c(N)ncnc76)CC5)cc4)cn3)CC2)NC(=O)[C@@H]2C[C@@H](O)CN2C(=O)[C@@H](NC(=O)C2(F)CC2)C(C)(C)C)cc1 | male C57BL/6 mouse | plasma | intravenous | 1 mg/kg | – | 19600 ng/mL |
| Cc1nc2ccc(OCc3ccc(C(F)(F)F)cc3)cc2[nH]1 | male BALB/c mouse | plasma | oral | 10 mg/kg | – | 5890 ng/mL |
| NCc1cc2c(cc1F)C(=O)N(C1CCC(=O)NC1=O)C2 (stereo not drawn) | male CD-1 mouse | plasma | oral | 10 mg/kg | – | 97.2 ng/mL |
| Cc1ccc(OCC(=O)N[C@@H](Cc2c[nH]c3ccccc23)C(=O)OC(C)C)cc1 | male Sprague-Dawley mouse | plasma | intravenous | 10 mg/kg | – | 1840 ng/mL |
| Cc1ncsc1-c1ccc([C@H](C)NC(=O)[C@@H]2C[C@@H](O)CN2C(=O)[C@@H](NC(=O)CCc2ccc(C#Cc3ccc(C(=O)NCCCn4cc(-c5ccc6c(c5)CCN6C(=O)Cc5cccc(OC(F)(F)F)c5)c5c(N)ncnc54)cc3)cn2)C(C)(C)C)cc1 | male C57BL/6 mouse | plasma | intravenous | 1 mg/kg | – | 11900 ng/mL |
| C[C@@H](CN1CCC(n2c(=O)[nH]c3cc(Cl)ccc32)CC1)NC(=O)c1ccc2ccccc2c1 | male CD-1 mouse | brain | intravenous | 1 mg/kg | single dose | 0.236 ng/mL |
| Cc1cc(-c2ccnc3[nH]cc(F)c23)cc(F)c1[C@@]1(O)[C@H](C)CN(C(=O)CN)C[C@@H]1C | male CD-1 mouse | plasma | oral | 3 mg/kg | – | 1260 ng/mL |
| COC1=CC(c2ccc[nH]2)=N/C1=C\c1[nH]c(Cc2ccc(OC(F)(F)F)cc2)cc1Cc1ccc(OC(F)(F)F)cc1 | male CD-1 mouse | liver | oral | 40 mg/kg | single dose | 20300 ng/mL |
| COc1cccc2c(N3CCC(CCP(=O)(O)O)CC3)ncnc12 | female BALB/c mouse | serum | subcutaneous | 50 mg/kg | tumour-bearing | 23000 ng/mL |
| OCc1nc2ccc(NCc3ccc(C(F)(F)F)cc3)cc2[nH]1 | male BALB/c mouse | plasma | intravenous | 1 mg/kg | – | 378 ng/mL |
| NCc1ccc(-c2nn(Cc3ccncc3)c3ccccc23)o1 | male CD-1 mouse | plasma | oral | 10 mg/kg | – | 168 ng/mL |
| CCOC(=O)c1c(NC(=O)CNC(C)C)sc2c1CCCCC2 | male mouse | plasma | intraperitoneal | 5 mg/kg | single dose | 193 ng/mL |
| OCc1ccc(-c2nn(Cc3ccccc3)c3ccccc23)o1 | male CD-1 mouse | plasma | intraperitoneal | 30 mg/kg | – | 5540 ng/mL |
| Cc1ccc(N(c2ccc(NC(=O)CN(C)c3ccccc3N3CCCC3=O)cc2)C(C)C)cc1 | male CD-1 mouse | plasma | oral | 20 mg/kg | – | 1000 ng/mL |
